Measured values published in PubChem BioAssay AID1899 (The Scripps Research Institute Molecular Screening Center, 2009).
The whole screen tested about 300,000 compounds, of which about 1,000 (0.33%) were called active. This is one part of a sample in which actives are shown more often than they occur. Values without a mark were called inactive.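 How the source made its calls: active means inhibition above the mean of all tested compounds plus 3 SD, set per screening campaign (cut at about 45% in these data); inactive means the rest.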

tested on: HCV core protein (residues 1-106) dimerization; test: blockers of core106 self-association – biochemical, TR-FRET, high-throughput, primary screen (AID 1899); settings: TR-FRET GST/Flag-core106 dimerization, 1536-well; at 5 µM; hits give high values
Procedure, shortened: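 Assay system: tagged HCV core106 pair (GST and Flag); medium: KF-containing HEPES buffer, pH 7.45, DTT, CHAPS, BSA; also added: Eu donor and XL665 acceptor anti-tag antibodies; dosing: 5 µM single dose; timing: compound-protein-antibody incubation 4 h at 22.5 °C; signal: TR-FRET 671 and 617 nm emission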

SMILES | inhibition
CC(C)c1ccccc1OCC(O)CN(CC(O)COc1cccc2ccccc12)C(C)C (stereo not given) | -10.3%
O=C(N/N=C/c1ccc(O)cc1)/C(=C/c1ccc([N+](=O)[O-])cc1)NC(=O)c1ccccc1 | 10.4%
O=S(=O)(Nc1ccc(O)c2ccccc12)c1ccc(OC(F)(F)F)cc1 | -9.45%
C=CCOc1ccc(Cl)cc1CNCCCN1CCOCC1 | 12.2%
COc1ccc(N2CCN(C(=O)CSc3nc4cc(OC)c(OC)cc4cc3C#N)CC2)cc1 | 53.1% (active)
CCOc1ccc(NC(=O)c2ccc(NC(=O)COC(=O)c3ccc(NC(=O)CC#N)cc3)cc2)cc1 | 62.4% (active)
Cc1ccc(NC(=O)c2cc(-c3ccc(C)o3)nc3ccccc23)nc1 | 49.3% (active)
Cc1cc(NC(=O)CCC(=O)N(CC(=O)NC2CCCC2)c2ccc(F)cc2)no1 | 0.03%
C=CCOC(=O)C1=C(C)OC(N)=C(C#N)C1c1ccc(F)cc1 (stereo not given) | -4.37%
COC(=O)CCCC1=CC2=CC(=O)C(C)(OC(=O)c3cccs3)C(=O)C2=CN1CC(C)C (stereo not given) | 11.6%
O=C(N/N=C/C=C/c1ccco1)c1cccs1 | 11.6%
O=C(COc1ccc(/C=N/NC(=O)c2ccc(O)cc2)cc1)Nc1ccc([N+](=O)[O-])cc1 | 55.5% (active)
COc1cc(NC(=O)C2=CC(c3ccc(C)cc3)=NS(=O)(=O)N2C)cc(OC)c1OC | 1.17%
CCOC(=O)c1cc(C#N)c(N2CCCCC2)nc1-c1ccccc1 | 13.8%
CSc1ccc(-c2c(C#N)c(N)nc3c2c(C)nn3-c2ccccc2)cc1 | 49.1% (active)
CC(c1ccco1)N(C(=O)c1ccc(S(=O)(=O)N2CCCCC2)cc1)c1ccccn1 (stereo not given) | -1.02%
CC(=O)c1c(Nc2ccccc2)sc(C(=O)c2ccccc2)c1C | -11.1%
C=CCOC(=O)C1=C(C)NC(SCC(=O)OCC)=C(C#N)C1c1ccc(C)cc1 (stereo not given) | 59.5% (active)
Nc1nonc1-n1nnc(C(=O)N/N=C/C2CCCCC2)c1-c1ccccc1 | -6.4%
COc1ccc(S(=O)(=O)N/N=C\c2ccc(OC)c(COc3ccc(C)cc3[N+](=O)[O-])c2)cc1 | 56% (active)
COc1ccc2c(CC(=O)OCC(=O)NC(N)=O)coc2c1 | -9.08%
CCOc1ccc(NC(=S)NC(=O)/C=C/c2ccc(OC)cc2)c([N+](=O)[O-])c1 | 47.8% (active)
CC1CCCN(c2ccc(C(=O)NCCc3ccccc3)cn2)C1 (stereo not given) | -2.49%
COc1ccc(NC(=O)CCNC(=O)Cn2ccc3ccccc3c2=O)c(OC)c1 | -5.48%
CCc1ccc(NC(=O)CN2C(=O)CSC2=O)cc1 | -2.17%
COc1ccc(/C=N/NS(=O)(=O)c2ccc(NC(C)=O)cc2)cc1 | -3.63%
CC1(OC(=O)C2CCCC2)C(=O)C=C2C=C(c3ccc(C#N)cc3)OC=C2C1=O (stereo not given) | 53.6% (active)
COc1cccc(/C=C2\Sc3ccc(C(=O)NCC4CCCO4)cc3N(C)C2=O)c1 (stereo not given) | 4.72%

SMILES | inhibition
CCOC(=O)C(=CNNc1ccsc1C(=O)OC)C(=O)OCC | -1.96%
Cc1ccc(CN(N=Nc2nonc2N)c2nonc2N)c(C)c1 | 0.98%
COc1ccc(C(=O)COC(=O)Cn2cnc3c2c(=O)n(C)c(=O)n3C)c(OC)c1 | -0.66%
Cc1nn(CC(=O)N/N=C/c2ccc(F)cc2)c(C)c1[N+](=O)[O-] | -5.44%
Cc1ccc(C(=O)N/C(=C\c2cn(S(=O)(=O)N(C)C)c3ccccc23)C(=O)N2CCCC2)cc1 | 15.1%
Cc1cccc(C2=N/C(=C/c3cccs3)C(=O)O2)c1 | 2.89%
CS(=O)(=O)c1ccc2c(c1)SC1=NC(=O)/C(=C/c3ccco3)C(=N)N12 | 79.4% (active)
O=C(C1CCCN(S(=O)(=O)c2ccccc2)C1)N1CCN(c2ccc(F)cc2)CC1 (stereo not given) | -13.8%
Cc1ccc(C(=O)N/C(=C/c2ccc(-c3cccc([N+](=O)[O-])c3)o2)C(=O)NCCCN(C)C)cc1 | -11.9%
COc1cc2c(C(=O)O)c(C)n(C)c2c2ccccc12 | -16.5%
COc1ccc(NC(=O)c2cc(-c3cc(OC)c(OC)c(OC)c3)nc3ccccc23)c(OC)c1 | -2.9%
CN1/C(=c2/s/c(=C3/C(=O)N(c4ccccc4)NC3=Nc3ccccc3)n(C)c2=O)C(C)(C)c2ccccc21 | 21.6%
O=C(Nc1ccccc1C(=O)O)c1ccc(N2C(=O)C3CC=CCC3C2=O)cc1 (stereo not given) | -0.72%
O=C1Nc2cc(C(=O)N3CCN(c4ccc(F)cc4)CC3)ccc2NC1CSCc1cccc(F)c1 (stereo not given) | 17.5%
O=C(CCCN1C(=O)/C(=C/c2ccccc2)SC1=S)Nc1ccc(O)cc1 | 0.73%
Cc1ccc(C(=O)Nc2cccc3ncccc23)cc1[N+](=O)[O-] | 4.3%
C/C(=N\NC(=O)c1ccc(CSc2nc(C)cc(C)n2)cc1)C1CCCCC1 | 7.33%
CCC(C)Cn1c(O)cc2nn(-c3nc4ccccc4s3)c(=O)c-2c1C (stereo not given) | 55.2% (active)
Cc1ccc2nc(-c3ccncc3)cc(C(=O)Nc3ccncc3)c2c1 | 8.74%
O=C(O)CSc1nccn1-c1cccc(Cl)c1 | -3.31%
O=c1[nH]c(SCc2ccccc2)nnc1-c1ccccc1 | 4.19%
CC(C)C(C)(C#N)NC(=O)CSc1nc2scc(-c3ccccc3)c2c(=O)[nH]1 (stereo not given) | 13.3%
O=C(Nc1ccncc1)c1cc(-c2ccccn2)nc2ccc(Br)cc12 | -6.91%
Cc1ccc(S(=O)(=O)NCCC(=O)OCC(=O)N(C)c2ccccc2)cc1 | -0.65%
CC(=O)N1CCN(C(=O)c2cc(-c3ccc(C)o3)nc3ccccc23)CC1 | 1.32%
Cc1cc(S(=O)(=O)N2CCOCC2)ccc1OCC(=O)Nc1cccc(C(F)(F)F)c1 | 0.78%
CCOc1ccccc1NC(=O)Cn1nnc(C(=O)NCc2cccs2)c1N | -5.57%
